Assay results published in ChEMBL document CHEMBL1129461 (J Med Chem, 1996).

Target: T1, Protein kinase C beta type (Homo sapiens, UniProt P05771)
Assay: Evaluated against recombinant human Protein kinase C beta 1
Summary of the method: (§1)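 Recombinant human PKC isozymes expressed in SF9 cells via baculovirus, partly purified (50–90%). 32P transfer from 30 μM [32P]ATP to 200 μg/mL histone IIIS in 20 mM Hepes pH 7.5, 10 mM MgCl2, EGTA, CaCl2, phosphatidylserine, and diacylglycerol at the isozyme-dependent level giving half-maximal activation. 10 min at 30 °C, TCA stop, filter counting. No-lipid background subtracted.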

T1 sequence (P05771 whole entry): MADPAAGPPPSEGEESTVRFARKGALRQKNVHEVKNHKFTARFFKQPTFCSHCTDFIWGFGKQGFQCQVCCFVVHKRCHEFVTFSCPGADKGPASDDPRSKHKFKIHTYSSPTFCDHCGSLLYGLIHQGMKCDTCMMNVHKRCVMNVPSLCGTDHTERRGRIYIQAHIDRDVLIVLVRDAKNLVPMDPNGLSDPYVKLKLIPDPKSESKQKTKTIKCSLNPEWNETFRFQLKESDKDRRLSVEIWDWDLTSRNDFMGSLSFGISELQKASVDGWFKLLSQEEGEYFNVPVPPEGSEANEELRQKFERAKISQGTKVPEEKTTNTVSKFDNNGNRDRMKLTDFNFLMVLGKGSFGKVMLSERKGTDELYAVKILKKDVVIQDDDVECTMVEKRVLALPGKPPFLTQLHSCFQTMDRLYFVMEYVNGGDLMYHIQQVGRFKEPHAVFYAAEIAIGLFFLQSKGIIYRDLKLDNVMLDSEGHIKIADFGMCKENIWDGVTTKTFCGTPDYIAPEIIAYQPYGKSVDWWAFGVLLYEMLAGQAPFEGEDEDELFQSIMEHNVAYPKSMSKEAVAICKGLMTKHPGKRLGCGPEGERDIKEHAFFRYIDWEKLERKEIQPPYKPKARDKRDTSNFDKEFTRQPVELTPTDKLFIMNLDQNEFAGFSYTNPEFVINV

Compound | IC50
O=C(OCCCc1ccc(O)cc1)c1cc(O)c(C(=O)c2c(O)cccc2C(=O)O)c(O)c1 | 210 nM
O=C(OC[C@H](Cc1ccc(O)cc1)NS(=O)(=O)c1ccccc1)c1cc(O)c(C(=O)c2c(O)cccc2C(=O)O)c(O)c1 | 230 nM
O=C(OC1CCCC1Cc1ccc(O)cc1)c1cc(O)c(C(=O)c2c(O)cccc2C(=O)O)c(O)c1 (stereo in doubt; 20b) | 20 nM
O=C(OC1CNCC1Cc1ccc(O)cc1)c1cc(O)c(C(=O)c2c(O)cccc2C(=O)O)c(O)c1 (stereo unspecified) | 10 nM

Results, then the molecule that gave them:

IC50 | Compound
880 nM | CN(C)C(COC(=O)c1cc(O)c(C(=O)c2c(O)cccc2C(=O)O)c(O)c1)Cc1ccc(O)cc1 (stereo unspecified)
100 nM | COC(=O)c1cccc(O)c1C(=O)c1c(O)cc(C(=O)OC2CCCC2Cc2ccc(O)cc2)cc1O (stereo unspecified)

Target: T1, Protein kinase C beta type
Assay: Evaluated against recombinant human Protein kinase C beta 2
Summary of the method: as §1

Compound | IC50
O=C(OCCCc1ccc(O)cc1)c1cc(O)c(C(=O)c2c(O)cccc2C(=O)O)c(O)c1 | 270 nM
O=C(OC[C@H](Cc1ccc(O)cc1)NS(=O)(=O)c1ccccc1)c1cc(O)c(C(=O)c2c(O)cccc2C(=O)O)c(O)c1 | 20 nM
O=C(OC1CCCC1Cc1ccc(O)cc1)c1cc(O)c(C(=O)c2c(O)cccc2C(=O)O)c(O)c1 (stereo in doubt; 20b) | 20 nM
O=C(OC1CNCC1Cc1ccc(O)cc1)c1cc(O)c(C(=O)c2c(O)cccc2C(=O)O)c(O)c1 (stereo unspecified) | 30 nM

Continued, values first:

IC50 | Compound
500 nM | CN(C)C(COC(=O)c1cc(O)c(C(=O)c2c(O)cccc2C(=O)O)c(O)c1)Cc1ccc(O)cc1 (stereo unspecified)
90 nM | COC(=O)c1cccc(O)c1C(=O)c1c(O)cc(C(=O)OC2CCCC2Cc2ccc(O)cc2)cc1O (stereo unspecified)

Target: Protein kinase C gamma type (Homo sapiens, UniProt P05129)
Assay: Evaluated against recombinant human Protein kinase C gamma
Summary of the method: as §1

Compound | IC50
O=C(OCCCc1ccc(O)cc1)c1cc(O)c(C(=O)c2c(O)cccc2C(=O)O)c(O)c1 | 830 nM
O=C(OC[C@H](Cc1ccc(O)cc1)NS(=O)(=O)c1ccccc1)c1cc(O)c(C(=O)c2c(O)cccc2C(=O)O)c(O)c1 | 2600 nM
O=C(OC1CCCC1Cc1ccc(O)cc1)c1cc(O)c(C(=O)c2c(O)cccc2C(=O)O)c(O)c1 (stereo in doubt; 20b) | 130 nM
O=C(OC1CNCC1Cc1ccc(O)cc1)c1cc(O)c(C(=O)c2c(O)cccc2C(=O)O)c(O)c1 (stereo unspecified) | 40 nM

The remaining lines, values ahead:

IC50 | Compound
4200 nM | CN(C)C(COC(=O)c1cc(O)c(C(=O)c2c(O)cccc2C(=O)O)c(O)c1)Cc1ccc(O)cc1 (stereo unspecified)
1700 nM | COC(=O)c1cccc(O)c1C(=O)c1c(O)cc(C(=O)OC2CCCC2Cc2ccc(O)cc2)cc1O (stereo unspecified)

Target: Protein kinase C delta type (Homo sapiens, UniProt Q05655)
Assay: Evaluated against recombinant human Protein kinase C delta
Summary of the method: as §1

Protein kinase C delta type, sequence (Q05655 whole entry): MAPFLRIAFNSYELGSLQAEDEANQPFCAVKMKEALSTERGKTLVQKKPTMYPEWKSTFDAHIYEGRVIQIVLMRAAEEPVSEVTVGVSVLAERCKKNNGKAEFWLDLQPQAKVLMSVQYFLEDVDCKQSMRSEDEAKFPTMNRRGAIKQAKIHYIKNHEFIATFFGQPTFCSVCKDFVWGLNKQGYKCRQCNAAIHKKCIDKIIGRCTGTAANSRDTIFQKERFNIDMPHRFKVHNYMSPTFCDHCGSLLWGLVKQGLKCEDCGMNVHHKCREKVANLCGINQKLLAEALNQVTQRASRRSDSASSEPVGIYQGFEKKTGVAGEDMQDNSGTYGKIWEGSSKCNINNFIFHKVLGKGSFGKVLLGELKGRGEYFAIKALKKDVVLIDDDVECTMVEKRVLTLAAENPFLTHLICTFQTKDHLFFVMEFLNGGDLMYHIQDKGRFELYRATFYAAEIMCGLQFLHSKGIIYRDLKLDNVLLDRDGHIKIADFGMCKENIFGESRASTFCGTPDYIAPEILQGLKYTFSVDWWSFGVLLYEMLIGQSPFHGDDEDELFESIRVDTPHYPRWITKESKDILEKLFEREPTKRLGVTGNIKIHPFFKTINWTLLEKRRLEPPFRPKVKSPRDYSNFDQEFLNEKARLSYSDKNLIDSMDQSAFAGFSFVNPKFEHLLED

Compound | IC50
O=C(OCCCc1ccc(O)cc1)c1cc(O)c(C(=O)c2c(O)cccc2C(=O)O)c(O)c1 | 130 nM
O=C(OC[C@H](Cc1ccc(O)cc1)NS(=O)(=O)c1ccccc1)c1cc(O)c(C(=O)c2c(O)cccc2C(=O)O)c(O)c1 | 30 nM
O=C(OC1CCCC1Cc1ccc(O)cc1)c1cc(O)c(C(=O)c2c(O)cccc2C(=O)O)c(O)c1 (stereo in doubt; 20b) | 30 nM
O=C(OC1CNCC1Cc1ccc(O)cc1)c1cc(O)c(C(=O)c2c(O)cccc2C(=O)O)c(O)c1 (stereo unspecified) | 5 nM

The next lines start with the values.

IC50 | Compound
270 nM | CN(C)C(COC(=O)c1cc(O)c(C(=O)c2c(O)cccc2C(=O)O)c(O)c1)Cc1ccc(O)cc1 (stereo unspecified)
50 nM | COC(=O)c1cccc(O)c1C(=O)c1c(O)cc(C(=O)OC2CCCC2Cc2ccc(O)cc2)cc1O (stereo unspecified)

Target: Protein kinase C alpha type (Homo sapiens, UniProt P17252)
Assay: Evaluated against recombinant human Protein kinase C alpha
Summary of the method: as §1

Compound | IC50
O=C(OCCCc1ccc(O)cc1)c1cc(O)c(C(=O)c2c(O)cccc2C(=O)O)c(O)c1 | 1900 nM
O=C(OC[C@H](Cc1ccc(O)cc1)NS(=O)(=O)c1ccccc1)c1cc(O)c(C(=O)c2c(O)cccc2C(=O)O)c(O)c1 | 1900 nM
O=C(OC1CCCC1Cc1ccc(O)cc1)c1cc(O)c(C(=O)c2c(O)cccc2C(=O)O)c(O)c1 (stereo in doubt; 20b) | 160 nM
O=C(OC1CNCC1Cc1ccc(O)cc1)c1cc(O)c(C(=O)c2c(O)cccc2C(=O)O)c(O)c1 (stereo unspecified) | 260 nM

The next lines start with the values.

IC50 | Compound
4000 nM | CN(C)C(COC(=O)c1cc(O)c(C(=O)c2c(O)cccc2C(=O)O)c(O)c1)Cc1ccc(O)cc1 (stereo unspecified)
1400 nM | COC(=O)c1cccc(O)c1C(=O)c1c(O)cc(C(=O)OC2CCCC2Cc2ccc(O)cc2)cc1O (stereo unspecified)

Target: T2, Protein kinase C epsilon type (Homo sapiens, UniProt Q02156)
T2 sequence (Q02156 whole entry): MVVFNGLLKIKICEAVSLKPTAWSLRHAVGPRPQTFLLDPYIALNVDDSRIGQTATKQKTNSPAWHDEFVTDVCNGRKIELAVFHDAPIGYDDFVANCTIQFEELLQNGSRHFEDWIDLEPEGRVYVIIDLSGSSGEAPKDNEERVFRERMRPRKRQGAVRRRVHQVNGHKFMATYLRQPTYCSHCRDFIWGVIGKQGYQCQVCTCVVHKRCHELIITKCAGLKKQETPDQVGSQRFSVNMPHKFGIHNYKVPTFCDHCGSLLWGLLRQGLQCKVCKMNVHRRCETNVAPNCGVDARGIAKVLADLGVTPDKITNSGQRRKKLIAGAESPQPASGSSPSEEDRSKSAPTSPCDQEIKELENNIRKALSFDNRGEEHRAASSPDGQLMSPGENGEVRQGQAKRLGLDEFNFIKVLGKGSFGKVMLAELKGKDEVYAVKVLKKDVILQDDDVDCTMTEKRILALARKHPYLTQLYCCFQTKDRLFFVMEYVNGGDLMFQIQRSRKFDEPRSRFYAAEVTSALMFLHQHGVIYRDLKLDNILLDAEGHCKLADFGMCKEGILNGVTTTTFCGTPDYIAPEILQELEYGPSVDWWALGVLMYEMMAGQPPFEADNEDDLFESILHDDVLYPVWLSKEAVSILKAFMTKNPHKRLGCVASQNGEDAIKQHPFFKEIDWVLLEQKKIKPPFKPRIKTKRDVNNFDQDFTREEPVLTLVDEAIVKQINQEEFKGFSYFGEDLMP
Assay: Evaluated against recombinant human Protein kinase C epsilon
Summary of the method: as §1

Compound | IC50
O=C(OCCCc1ccc(O)cc1)c1cc(O)c(C(=O)c2c(O)cccc2C(=O)O)c(O)c1 | 4100 nM
O=C(OC[C@H](Cc1ccc(O)cc1)NS(=O)(=O)c1ccccc1)c1cc(O)c(C(=O)c2c(O)cccc2C(=O)O)c(O)c1 | 2300 nM
O=C(OC1CCCC1Cc1ccc(O)cc1)c1cc(O)c(C(=O)c2c(O)cccc2C(=O)O)c(O)c1 (stereo in doubt; 20b) | 500 nM
O=C(OC1CNCC1Cc1ccc(O)cc1)c1cc(O)c(C(=O)c2c(O)cccc2C(=O)O)c(O)c1 (stereo unspecified) | 1800 nM

The next lines start with the values.

IC50 | Compound
30000 nM | CN(C)C(COC(=O)c1cc(O)c(C(=O)c2c(O)cccc2C(=O)O)c(O)c1)Cc1ccc(O)cc1 (stereo unspecified)
4500 nM | COC(=O)c1cccc(O)c1C(=O)c1c(O)cc(C(=O)OC2CCCC2Cc2ccc(O)cc2)cc1O (stereo unspecified)

Target: Protein kinase C eta type (Homo sapiens, UniProt P24723)
Assay: Evaluated against recombinant human Protein kinase C eta
Summary of the method: as §1

Protein kinase C eta type, sequence (P24723 whole entry): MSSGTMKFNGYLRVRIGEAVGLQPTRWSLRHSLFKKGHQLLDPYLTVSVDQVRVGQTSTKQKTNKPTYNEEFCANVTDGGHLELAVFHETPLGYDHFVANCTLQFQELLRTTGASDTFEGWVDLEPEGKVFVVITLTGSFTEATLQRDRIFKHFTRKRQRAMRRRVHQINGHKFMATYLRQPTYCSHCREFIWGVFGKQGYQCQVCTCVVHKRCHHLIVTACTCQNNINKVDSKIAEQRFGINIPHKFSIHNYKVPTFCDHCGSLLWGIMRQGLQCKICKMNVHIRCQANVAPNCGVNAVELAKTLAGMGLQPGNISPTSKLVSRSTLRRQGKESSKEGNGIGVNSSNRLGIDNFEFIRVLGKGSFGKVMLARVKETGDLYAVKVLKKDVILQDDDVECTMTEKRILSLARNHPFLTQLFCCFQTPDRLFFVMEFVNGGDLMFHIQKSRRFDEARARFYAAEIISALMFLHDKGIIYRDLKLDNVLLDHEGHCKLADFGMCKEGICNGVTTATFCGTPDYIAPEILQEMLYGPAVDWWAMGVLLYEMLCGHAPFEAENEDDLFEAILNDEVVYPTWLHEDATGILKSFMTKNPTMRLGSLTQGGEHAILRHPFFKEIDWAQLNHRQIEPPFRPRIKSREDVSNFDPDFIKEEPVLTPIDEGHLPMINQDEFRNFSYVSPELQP

Compound | IC50
O=C(OCCCc1ccc(O)cc1)c1cc(O)c(C(=O)c2c(O)cccc2C(=O)O)c(O)c1 | < 50 nM
O=C(OC[C@H](Cc1ccc(O)cc1)NS(=O)(=O)c1ccccc1)c1cc(O)c(C(=O)c2c(O)cccc2C(=O)O)c(O)c1 | 20 nM
O=C(OC1CCCC1Cc1ccc(O)cc1)c1cc(O)c(C(=O)c2c(O)cccc2C(=O)O)c(O)c1 (stereo in doubt; 20b) | 10 nM
O=C(OC1CNCC1Cc1ccc(O)cc1)c1cc(O)c(C(=O)c2c(O)cccc2C(=O)O)c(O)c1 (stereo unspecified) | 20 nM

Continued, values first:

IC50 | Compound
1400 nM | CN(C)C(COC(=O)c1cc(O)c(C(=O)c2c(O)cccc2C(=O)O)c(O)c1)Cc1ccc(O)cc1 (stereo unspecified)
40 nM | COC(=O)c1cccc(O)c1C(=O)c1c(O)cc(C(=O)OC2CCCC2Cc2ccc(O)cc2)cc1O (stereo unspecified)

Target: not listed separately
Assay: Evaluated against bovine heart Protein Kinase A (PKA)

Compound | IC50
O=C(OCCCc1ccc(O)cc1)c1cc(O)c(C(=O)c2c(O)cccc2C(=O)O)c(O)c1 | > 50000 nM
O=C(OC[C@H](Cc1ccc(O)cc1)NS(=O)(=O)c1ccccc1)c1cc(O)c(C(=O)c2c(O)cccc2C(=O)O)c(O)c1 | > 50000 nM

Continued, values first:

IC50 | Compound
> 50000 nM | CN(C)C(COC(=O)c1cc(O)c(C(=O)c2c(O)cccc2C(=O)O)c(O)c1)Cc1ccc(O)cc1 (stereo unspecified)
> 50000 nM | COC(=O)c1cccc(O)c1C(=O)c1c(O)cc(C(=O)OC2CCCC2Cc2ccc(O)cc2)cc1O (stereo unspecified)
